Tests used:
[1] = molecular target: protein farnesyltransferase (Trypanosoma brucei); assay: Inhibition of Trypanosoma brucei protein farnesyltransferase at 50 nM
[2] = tested on: Trypanosoma brucei rhodesiense; assay: Dose required to inhibit growth of Trypanosoma brucei rhodesiense; 14->60 uM; format: functional; conditions: read-out: ED50 (the source's name)
Procedure, shortened: (§1)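 Bloodstream-form trypomastigotes of strain STIB 900 were grown in HMI-18 with nonessential amino acids, glucose and 15% heat-inactivated FCS at 37 °C, 5% CO2. Compounds were given as serial dilutions, in triplicate, from 1 × 10^4 cells/well. Cultures ran 72 h before Alamar Blue read-out, and ED50 was fitted.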

[3] = tested on: protein farnesyltransferase (Trypanosoma brucei); assay: Inhibition of against Trypanosoma brucei protein farnesyltransferase at 50 nM concentration
[4] = tested on: Trypanosoma brucei brucei; assay: Effective dose required to inhibit the growth of Trypanosoma brucei; format: functional; conditions: read-out: ED50 (the source's name)
Procedure, shortened: (§2)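 Bloodstream-form strain 427 was grown in HMI-9 with 10% FBS at 37 °C, 5% CO2. Cells were seeded at 1 × 10^4 trypomastigotes/well in triplicate, with serial dilutions from 20 mM DMSO stocks. Growth was read with Alamar Blue at 48 h, pentamidine served as positive control, and ED50 was fitted from the curves.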

[5] = tested on: protein farnesyltransferase (Trypanosoma brucei); assay: Inhibition of Trypanosoma brucei protein farnesyltransferase at 50 nM (0-17%)
NIH3T3 [6] = assay: Effective dose against murine 3T3 fibroblasts cells; format: functional; conditions: Mus musculus, read-out: ED50 (the source's name)
Procedure, shortened: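 Murine 3T3 fibroblasts were grown in RPMI 1640 with 10% FBS and held 72 h with compound at 37 °C, 5% CO2.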

[7] = tested on: Trypanosoma brucei brucei; assay: Dose required to inhibit growth of Trypanosoma brucei; 1-5 uM; format: functional; conditions: read-out: ED50
Procedure, shortened: as §2

[8] = tested on: Trypanosoma brucei rhodesiense; assay: Dose required to inhibit growth of Trypanosoma brucei rhodesiense; 0.38-0.92 uM; format: functional; conditions: read-out: ED50
Procedure, shortened: as §1

[9] = tested on: Trypanosoma brucei rhodesiense; assay: Effective dose required to inhibit the growth of Trypanosoma brucei rhodesiense; format: functional; conditions: read-out: ED50 (the source's name)
Procedure, shortened: as §1

[10] = tested on: Trypanosoma brucei brucei; assay: Dose required to inhibit growth of Trypanosoma brucei; 1-10 uM; format: functional; conditions: read-out: ED50 (the source's name)
Procedure, shortened: as §2

[11] = tested on: protein farnesyltransferase (Trypanosoma brucei); assay: Inhibition of Trypanosoma brucei protein farnesyltransferase at 50 nM (29-41%)
[12] = tested on: Protein farnesyltransferase (Trypanosoma brucei); assay: Inhibition of Trypanosoma brucei protein farnesyltransferase at 50 nM (82-87%)
[13] = tested on: protein farnesyltransferase (Trypanosoma brucei); assay: Inhibition of Trypanosoma brucei protein farnesyltransferase at 50 nM concentration (65-74%)
NIH3T3 [14] = assay: Dose required against murine 3T3 fibroblasts cells; 1-10 uM; format: functional; conditions: Mus musculus, read-out: ED50 (the source's name)
[15] = molecular target: protein farnesyltransferase (Trypanosoma brucei); assay: Inhibition of Trypanosoma brucei protein farnesyltransferase
[16] = molecular target: Protein farnesyltransferase (Homo sapiens, UniProt P49354+P49356); assay: Inhibition of mammalian protein farnesyltransferase; format: protein-complex assay
NIH3T3 [17] = assay: Dose required to block Ras farnesylation in mouse 3T3 fibroblasts; format: functional; conditions: read-out: ED50 (the source's name)

inhibition [3] [%]	EC50 [4] [µM]	EC50 [9] [µM]	Structure (SMILES)	EC50 (NIH3T3 [6]) [µM]	other results
85.6	> 10		CSCC[C@H](NC(=O)c1ccc(NCc2cncn2Cc2ccc(-c3ccccc3)cc2)cc1-c1ccccc1)C(=O)O		IC50 [1]: 0.008 µM; EC50 [2]: > 60 µM
			COC(=O)[C@H](CCSC)NC(=O)c1ccc(NCc2cncn2Cc2cccc([N+](=O)[O-])c2)cc1-c1ccccc1	> 10	inhibition [5]: ≤ 17%; EC50 [7]: ≤ 5 µM; EC50 [8]: ≤ 0.92 µM
18.6		3.2	N#Cc1ccc(Cn2cncc2CNc2ccc(C(=O)NCC3CCCCC3)c(-c3ccccc3)c2)cc1	> 10	EC50 [10]: > 10 µM
	> 10	> 60	CSCC[C@H](NC(=O)c1ccc(NCc2cncn2Cc2ccccc2C#N)cc1-c1ccccc1)C(=O)O	> 10	inhibition [11]: ≤ 41%
	> 10	> 60	CSCC[C@H](NC(=O)c1ccc(NCc2cncn2Cc2ccccc2C)cc1-c1ccccc1)C(=O)O	> 10	inhibition [11]: ≤ 41%
	> 10		CSCC[C@H](NC(=O)c1ccc(NCc2cncn2Cc2ccc(Cl)cc2)cc1-c1ccccc1)C(=O)O	> 10	EC50 [2]: > 60 µM; inhibition [12]: ≤ 87%
		0.9	CSCC[C@H](NC(=O)c1ccc(CN(Cc2c[nH]cn2)Cc2c[nH]cn2)cc1-c1ccccc1C)C(=O)O	> 10	EC50 [10]: > 10 µM
	> 10	> 60	CSCC[C@H](NC(=O)c1ccc(NCc2cncn2Cc2ccccc2Cl)cc1-c1ccccc1)C(=O)O	> 10	inhibition [11]: ≤ 41%
	> 10	> 60	CSCC[C@H](NC(=O)c1ccc(NCc2cncn2Cc2cccc(C)c2)cc1-c1ccccc1)C(=O)O	> 10	inhibition [13]: ≤ 74%
0			COC(=O)[C@H](CCSC)NC(=O)c1ccc(NCc2cncn2Cc2ccccc2C)cc1-c1ccccc1	> 10	EC50 [10]: ≤ 10 µM
15.2	0.02	0.02	CCCCC(CC)OC(=O)[C@H](CCSC)NC(=O)c1ccc(CNCc2c[nH]cn2)cc1-c1ccccc1C (stereo partly specified)		EC50 (NIH3T3 [14]): > 10 µM
	0.7		COC(=O)[C@H](CCSC)NC(=O)c1ccc(NC[C@@H](N)CS)cc1-c1ccccc1	> 25	IC50 [15]: 0.04 µM
			COC(=O)[C@H](CCSC)NC(=O)c1ccc(NCc2cncn2Cc2cccc(Cl)c2)cc1-c1ccccc1	> 10	inhibition [5]: ≤ 17%; EC50 [7]: ≤ 5 µM; EC50 [8]: ≤ 0.92 µM
0			COC(=O)[C@H](CCSC)NC(=O)c1ccc(NCc2cncn2Cc2ccccc2C#N)cc1-c1ccccc1	> 10	EC50 [10]: ≤ 10 µM
	> 10	> 60	CSCC[C@H](NC(=O)c1ccc(NCc2cncn2Cc2cccc(C#N)c2)cc1-c1ccccc1)C(=O)O	> 10	inhibition [13]: ≤ 74%
	> 10	> 60	CSCC[C@H](NC(=O)c1ccc(NCc2cncn2Cc2ccc(C#N)cc2)cc1-c1ccccc1)C(=O)O	> 10	inhibition [12]: ≤ 87%
			COC(=O)[C@H](CCSC)NC(=O)c1ccc(NCc2cncn2Cc2cccc(C)c2)cc1-c1ccccc1	> 10	inhibition [5]: ≤ 17%; EC50 [7]: ≤ 5 µM; EC50 [8]: ≤ 0.92 µM
0			COC(=O)[C@H](CCSC)NC(=O)c1ccc(NCc2cncn2Cc2ccccc2Cl)cc1-c1ccccc1	> 10	EC50 [10]: ≤ 10 µM
83.2	> 25	> 60	CSCC[C@H](NC(=O)c1ccc(NC(=O)Cc2cncn2C)cc1-c1ccccc1C)C(=O)O	> 25	IC50 [15]: 0.0066 µM
	> 10		CSCC[C@H](NC(=O)c1ccc(NCc2cncn2Cc2ccc([N+](=O)[O-])cc2)cc1-c1ccccc1)C(=O)O	> 10	EC50 [2]: > 60 µM; inhibition [12]: 87%
	> 10		CSCC[C@H](NC(=O)c1ccc(NCc2cncn2Cc2ccc(C)cc2)cc1-c1ccccc1)C(=O)O	> 10	EC50 [2]: > 60 µM; inhibition [12]: ≤ 87%
41.7	0.02		CSCC[C@H](NC(=O)c1ccc(CNCc2c[nH]cn2)cc1-c1ccccc1C)C(=O)OCc1ccccc1		EC50 (NIH3T3 [14]): > 10 µM
96.1	1	0.2	CSCC[C@H](NC(=O)c1ccc(CNCc2c[nH]cn2)cc1-c1ccccc1C)C(=O)O	> 25	IC50 [16]: 0.00086 µM; IC50 [15]: 0.0018 µM; EC50 (NIH3T3 [17]): 0.02 µM
4.9	0.01	0.009	C=COC(=O)[C@H](CCSC)NC(=O)c1ccc(CNCc2c[nH]cn2)cc1-c1ccccc1C		EC50 (NIH3T3 [14]): > 10 µM
	> 10	> 60	CSCC[C@H](NC(=O)c1ccc(NCc2cncn2Cc2cccc(Cl)c2)cc1-c1ccccc1)C(=O)O	> 10	inhibition [13]: ≤ 74%
4.5	0.03	0.018	CSCC[C@H](NC(=O)c1ccc(CNCc2c[nH]cn2)cc1-c1ccccc1C)C(=O)OC1CCCCC1		EC50 (NIH3T3 [14]): > 10 µM
			COC(=O)[C@H](CCSC)NC(=O)c1ccc(NCc2cncn2Cc2cccc(C#N)c2)cc1-c1ccccc1	> 10	inhibition [5]: ≤ 17%; EC50 [7]: ≤ 5 µM; EC50 [8]: ≤ 0.92 µM

Source: ChEMBL document CHEMBL1148384, “Design and synthesis of peptidomimetic protein farnesyltransferase inhibitors as anti-Trypanosoma brucei agents” (J Med Chem, 2004)
